According to ChEMBL document CHEMBL4308830, “Design, Synthesis, and Characterization of 4-Undecylpiperidine-2-carboxamides as Positive Allosteric Modulators of the Serotonin (5-HT) 5-HT2C Receptor” (J Med Chem, 2018):
The source made the active and inactive calls. The rule behind the calls is not given here.

Key:
[1] = target: T1, 5-hydroxytryptamine receptor 2C (Homo sapiens) (UniProt P28335); assay: Intrinsic agonist activity at human 5-HT2CR expressed in CHO cells assessed as induction of intracellular calcium release at 1 nM incubated for 15 mins measured every 1 sec for 120 secs by calcium-4 dye based FLIPR assay; assay type: functional, cell-based
T1 sequence (whole entry): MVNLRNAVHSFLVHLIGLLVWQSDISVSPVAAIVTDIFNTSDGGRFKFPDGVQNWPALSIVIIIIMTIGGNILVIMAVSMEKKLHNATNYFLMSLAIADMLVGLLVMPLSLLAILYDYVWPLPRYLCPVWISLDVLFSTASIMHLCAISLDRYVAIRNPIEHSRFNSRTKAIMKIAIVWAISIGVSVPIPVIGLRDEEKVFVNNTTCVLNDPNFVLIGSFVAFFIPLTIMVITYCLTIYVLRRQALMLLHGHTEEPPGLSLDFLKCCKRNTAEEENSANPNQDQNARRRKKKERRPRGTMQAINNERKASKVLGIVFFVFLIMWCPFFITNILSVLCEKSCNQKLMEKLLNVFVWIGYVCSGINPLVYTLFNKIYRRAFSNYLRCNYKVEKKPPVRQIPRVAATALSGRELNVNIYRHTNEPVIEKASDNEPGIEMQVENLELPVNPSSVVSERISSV
Procedure, shortened: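 CHO cells stably expressing human unedited INI 5-HT2CR were plated, serum-starved 3 h, then loaded with Calcium 4 dye plus 2.5 mM probenecid (60 min 37 °C, then 15 min RT). Compound (1 nM) was added; the read after this addition gave intrinsic agonism. 5-HT (10 pM–10 μM) followed 15 min later. FLIPR-TETRA: 10 s baseline, 1 s reads for 120 s after compound and 360 s after 5-HT. Emax came from 4-parameter fits, ≥3 biological replicates in triplicate.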

[2] = target: 5-hydroxytryptamine receptor 2A (Homo sapiens, UniProt P28223); assay: Positive allosteric modulation of human 5-HT2AR expressed in CHO cells assessed as increase in 5-HT-induced intracellular calcium release at 0.000001 to 1 uM preincubated for 15 mins followed by 5-HT addition by calcium-4 dye based FLIPR assay; assay type: cell-based
5-hydroxytryptamine receptor 2A, sequence (P28223 whole entry): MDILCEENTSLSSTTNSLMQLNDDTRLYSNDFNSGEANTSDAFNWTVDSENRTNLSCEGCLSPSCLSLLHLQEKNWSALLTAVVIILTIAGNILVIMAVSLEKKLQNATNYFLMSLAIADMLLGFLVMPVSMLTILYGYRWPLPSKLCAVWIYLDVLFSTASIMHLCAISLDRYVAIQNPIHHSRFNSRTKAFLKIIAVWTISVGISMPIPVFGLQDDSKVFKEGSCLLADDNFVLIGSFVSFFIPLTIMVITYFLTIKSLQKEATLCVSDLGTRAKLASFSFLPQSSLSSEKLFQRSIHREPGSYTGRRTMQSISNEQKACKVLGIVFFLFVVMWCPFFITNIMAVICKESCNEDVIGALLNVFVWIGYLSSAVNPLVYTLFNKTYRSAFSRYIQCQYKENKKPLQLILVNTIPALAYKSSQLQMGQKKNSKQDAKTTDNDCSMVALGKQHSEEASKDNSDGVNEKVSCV
Procedure, shortened: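 Human 5-HT2AR-CHO cells, same calcium assay: Calcium 4 dye with probenecid. Compound (1 pM, 1 nM, 1 μM) was given 15 min before a 5-HT concentration–response (10 pM–10 μM). Peak fluorescence was fit by 4-parameter regression.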

5-HT2A receptor = 5-HT2A receptor (Homo sapiens, UniProt P28223); assay: Displacement of [3H]-Ketanserin from recombinant human 5-HT2AR expressed in HEKT cell membranes at 10 uM after 90 mins by scintillation counting method relative to control; details: probe [3H]-Ketanserin
5-HT2A receptor, sequence (P28223 whole entry): as above

[3] = target: D(2) dopamine receptor (Homo sapiens) (UniProt P14416); assay: Displacement of [3H]-N-methylspiperone from recombinant human D2R expressed in fibroblast membranes at 10 uM after 90 mins by scintillation counting method relative to control; assay type: cell membranes
D(2) dopamine receptor (Homo sapiens), sequence (P14416 whole entry): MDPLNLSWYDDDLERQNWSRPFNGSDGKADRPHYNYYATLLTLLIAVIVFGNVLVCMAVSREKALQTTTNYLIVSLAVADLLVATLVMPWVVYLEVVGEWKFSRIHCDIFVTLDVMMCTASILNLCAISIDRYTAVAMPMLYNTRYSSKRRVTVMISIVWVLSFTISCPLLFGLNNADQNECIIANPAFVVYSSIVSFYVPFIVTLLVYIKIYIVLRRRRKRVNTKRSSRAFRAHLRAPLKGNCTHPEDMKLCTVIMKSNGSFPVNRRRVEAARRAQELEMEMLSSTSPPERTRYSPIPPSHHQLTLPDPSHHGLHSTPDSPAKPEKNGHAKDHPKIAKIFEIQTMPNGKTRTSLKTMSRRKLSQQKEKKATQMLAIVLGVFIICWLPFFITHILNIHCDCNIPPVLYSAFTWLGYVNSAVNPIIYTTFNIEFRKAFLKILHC

[4] = Tmax in Sprague-Dawley rat at 10 mg/kg, po administered as single dose; assay type: ADME, organism-based; details: in vivo

CCCCCCCCCCC[C@@H]1CCN[C@H](C(=O)NCC(O)CO)C1 (relative stereo)
Activity [1]: inactive | Activity [2]: Not Active | inhibition at 1.5 h, 10 µM (5-HT2A receptor): 37.1% | inhibition [3]: 28.8% | Tmax [4]: 3.3 h
